# Data taken from ChEMBL document CHEMBL1131008, “Substituted halogenated arylsulfonamides: a new class of sigma receptor binding tumor imaging agents” (J Med Chem, 1998).
# Biological target: Sigma 2 receptor
# Assay: Inhibition of [3H]-DTG binding to sigma-2 receptor of rat liver membranes with 1 uM dextrallorphan
# Type: cell membranes, Membrane
# Procedure, shortened: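 Rat liver membranes (150-200 µg protein) incubated with 5 nM [3H]DTG plus 1 µM dextrallorphan to mask sigma-1 sites, in 50 mM Tris-HCl pH 8.0, 120 min at 25 °C. […] Filtration assay. IC50 from curve fitting, converted to Ki via Cheng-Prusoff. Two or three experiments, each in duplicate.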
row,Ki [nM],Structure (SMILES)
1,189,O=S(=O)(NCCN1CCCCCC1)c1ccc(I)cc1
2,2830,CCN(CC)CCNS(=O)(=O)c1ccc(Br)cc1
3,1000,O=S(=O)(NCCN1CCCC1)c1ccc(I)cc1
4,2390,CCN(CC)CCNS(=O)(=O)c1ccc(I)cc1
5,206,O=S(=O)(NCCN1CCCCC1)c1ccc(I)cc1

# Continued, molecule first:
row,Structure (SMILES),Ki [nM]
1,COc1ccc(S(=O)(=O)N(C)CCN2CCCCCC2)cc1I,337
2,CN(CCN1CCCCCC1)S(=O)(=O)c1ccc(I)cc1,23.5
3,O=S(=O)(NCCN1CCCCCC1)c1ccc(Br)cc1,198
4,CN(CCN1CCCCCC1)S(=O)(=O)c1ccc(Br)cc1,44.4
5,O=S(=O)(NCCN1CCCC1)c1ccc(Br)cc1,1490
6,COc1ccc(S(=O)(=O)NCCN2CCCCC2)cc1I,449
7,O=S(=O)(NCCN1CCCCC1)c1ccc(Br)cc1,459
